MrgX1 allo act: allosterically activates human MrgX1 receptor signaling; 310,000 tested, 0.63% active; MrgX1-HEK293, Fluo-4 calcium flux, FDSS; hits give high values; Q96LB2; B-score at 10 µM;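 active = plate-corrected calcium response at least 3 library SD above typical, normal starting fluorescence, not activating the receptor alone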;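 note: compound read alongside a low EC10 to EC30 dose of BAM8-22 agonist; peak minus trough fluorescence over baseline measured at the second addition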
Target sequence (Q96LB2 whole entry, looked up): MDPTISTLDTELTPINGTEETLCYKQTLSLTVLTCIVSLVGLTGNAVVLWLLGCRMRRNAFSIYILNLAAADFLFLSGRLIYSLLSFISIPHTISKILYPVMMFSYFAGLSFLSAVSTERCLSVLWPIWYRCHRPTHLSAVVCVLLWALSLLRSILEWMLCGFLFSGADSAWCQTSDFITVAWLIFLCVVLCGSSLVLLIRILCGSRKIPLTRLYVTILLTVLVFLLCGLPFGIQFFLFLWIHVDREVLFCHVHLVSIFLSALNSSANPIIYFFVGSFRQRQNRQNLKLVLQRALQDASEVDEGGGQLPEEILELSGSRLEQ
MrgX1 antagonist: human MrgX1 receptor antagonism, primary screen; Q96LB2; MRGX1-HEK293 calcium flux, Fluo-4, BAM8-22 antagonism; hits give low values; B-score at 10 µM; 310,000 tested, 1.3% active; AID 588676;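 active = calcium-response B-score plate-corrected more than 3 library SD below zero, starting fluorescence within 5 deviations, no agonist response on first addition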;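 note: peak minus trough fluorescence over baseline after final BAM8-22 challenge near maximal dose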
RGS4 act: RGS4 potentiation or activation | AID 463111 | HEK293 M3R/inducible RGS4, carbachol calcium flux Fluo4; hits give low values | 310,000 tested, 0.92% active | B-score at 10 µM;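 active = B-score of the integrated calcium signal more than 4 SD below the library mean, with starting fluorescence not abnormally high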;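 note: negative B-score means reduced calcium response which marks RGS4 activation or potentiation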
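Material: M3R-expressing HEK293 line, RGS4 induced by doxycycline | Schedule: Overnight RGS4 induction, 30 min dye load 37 °C, 20 min compound RT | Measured by: Fluo4 fluorescence kinetic imaging of calcium | Read-out: Integrated calcium ratio converted to B score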
RGS4 inh: human RGS4 inhibition. HEK293 M3R/RGS4 inducible, Fluo-4 calcium flux; hits give high values; triggered by carbachol at its EC20. AID 463165. 310,000 tested, 0.45% active. P49798. B-score at 10 µM;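 active = B-score, a plate-corrected calcium signal, over three deviations above library mean, with baseline fluorescence within five deviations of library mean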;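 note: RGS4 expression induced by doxycycline in cells with stable M3 receptor; B-score is computed from the integrated fluorescence ratio over baseline after carbachol; higher B-score means a larger calcium signal and so more RGS4 inhibition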
Target sequence (P49798 whole entry, looked up): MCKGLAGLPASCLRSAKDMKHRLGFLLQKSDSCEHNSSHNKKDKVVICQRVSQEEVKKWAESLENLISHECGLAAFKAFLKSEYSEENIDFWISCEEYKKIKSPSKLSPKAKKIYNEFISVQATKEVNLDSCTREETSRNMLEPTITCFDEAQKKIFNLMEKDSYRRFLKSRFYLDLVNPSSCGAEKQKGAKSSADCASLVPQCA
MrgX1 agonist: agonists of human MrgX1 receptor | AID 588627 | MrgX1-HEK293 cells, Fluo-4 calcium fluorescence, agonist mode; hits give high values | 310,000 tested, 0.44% active | Q96LB2 | B-score at 10 µM;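 active = calcium response B-score plate-corrected fluorescence ratio at least 3 library SD, with starting fluorescence B-score inside 5 SD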
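Test system: HEK293 cells stably expressing human MrgX1 receptor; amount: 15,000 cells per well; doses: compound delivered in addition one of three; times: overnight plating before 1 h dye loading; detection: Fluo-4 NW calcium-flux fluorescence, kinetic read; read-out basis: B-scored fluorescence response ratio; controls: positive and negative controls per plate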
RGS4 inh valid: validation of RGS4 inhibitors. HEK293 M3R/RGS4, carbachol calcium Fluo-4 fluorescence; carbachol added at its EC20; 0 = buffer wells, 100 = carbachol control. 1,700 tested, 65% active. shares compounds with RGS4 inh. calcium response, % at 10 µM;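 active = duplicate-averaged calcium response above the buffer-only control mean plus 5 SD of those controls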;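 note: integrated fluorescence ratio F max minus min over baseline F0; higher response in RGS4-induced cells means RGS4 inhibition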
M3R Ca ctr: counter-screen for RGS4 inhibitors: effect in non-induced cells; shares compounds with RGS4 inh; HEK293 M3R non-induced, carbachol calcium Fluo-4; submaximal (EC20) carbachol stimulus; buffer wells 0%, carbachol control wells 100%; activity (percent), % at 10 µM; 1,900 tested, 20% active; AID 493000; call rule not given here;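 note: RGS4 induction absent so cells express M3R without RGS4; higher means more calcium signal and flags a non-specific hit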
RGS4 inh ctr2: second counter-screen for RGS4 inhibitors: non-induced cells without carbachol | shares compounds with RGS4 inh | HEK293 M3R/RGS4 non-induced, Fluo-4 calcium, no carbachol; normalised: buffer wells 0%, carbachol wells 100% | calcium response (agonist-mode artifact), % at 10 µM | 1,900 tested, 22% active;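 active = duplicate-averaged calcium rise in uninduced cells above buffer wells' mean plus 5 SD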
Hits are given with their value; . = inactive; / = no result shown. Sampled rows, rich in hits. Any-hit rate of the full collection: about 3.5%.

SMILES	MrgX1 allo act	MrgX1 antagonist	RGS4 act	RGS4 inh	MrgX1 agonist	RGS4 inh valid	M3R Ca ctr	RGS4 inh ctr2
Cc1cc(C2(c3ccc(O)c(C)c3)C(=O)N(C)c3ccc(Br)cc32)ccc1O	.	.	.	13	.	28%	.	.
COC(=O)CCc1c(C)c(C(=O)c2cc(F)c(F)c(F)c2F)c2ccccn12	.	.	.	.	.	/	/	/
OCCOCCn1c(C(CO)Nc2nc(-c3cccc(Br)c3)cs2)nc2ccccc21 (stereo not given)	.	.	.	.	.	/	.	7.5%
COC(=O)c1ccccc1NC(=O)N[C@@H](C)C(=O)OC	.	.	.	.	.	/	/	/
O=C1Nc2ccc(Br)cc2C1Cc1ccccc1F (stereo not given)	.	.	.	5.76	.	13.0%	.	.
O=C(Nc1nnc(SCc2ccccc2)s1)c1cccc([N+](=O)[O-])c1	.	.	.	.	.	/	/	/
CNS(=O)(=O)c1cn(CC(=O)NCc2ccc(F)cc2)cc1S(=O)(=O)NC	.	.	.	.	.	/	/	/
COC(=O)c1ccc(N2NC(=O)/C(=C/c3cc(OC)c(O)c(OC)c3)C2=O)cc1	.	.	.	.	.	.	.	30%
c1ccc2c(c1)[nH]c1c(N3CCCC3)ncnc12	.	.	.	.	.	/	/	/
CCN(CC)CCCn1c2c(c(SCC(=O)Nc3ccc4c(c3)OCCO4)nc1=O)CCC2	.	.	.	.	.	/	/	/
CCn1c(=S)sc2c(=O)[nH]c(SCC(=O)Nc3cc(OC)ccc3OC)nc21	.	.	.	.	.	/	/	/
CC(CNC(=O)CCc1nnc(CCC2CCCCC2)o1)c1ccccc1 (stereo not given)	.	.	.	.	.	/	/	/
Cc1cccc(CC(=O)NCCS(=O)(=O)N2CCN(c3cccc(Cl)c3)CC2)c1	.	.	.	.	.	/	/	/
O=S(=O)(Nc1ccc(N=Nc2ccc(O)c3ccccc23)cc1)c1ccccc1	.	.	.	4.7	.	5.5%	.	.
Cc1ccc(NCC(=O)N/N=C/c2ccc(-c3cccc(C(F)(F)F)c3)o2)cc1	.	.	.	28.3	.	62.0%	37.0%	.
COc1ccccc1NC(=O)C(Sc1ccccc1)c1ccccc1 (stereo not given)	.	.	.	.	.	/	/	/
O=C(/C=C/NNC(=O)c1ccc(Cl)cc1)c1ccccc1	.	.	.	6.12	.	.	.	.
CN(CCc1ccccc1)C(=O)c1cc(COc2ccc(F)cc2Cl)on1	.	.	.	.	.	/	/	/
CC(=O)OCCSc1c(-c2ccccc2)c2cc(Cl)ccc2[nH]c1=O	.	.	.	4.8	.	14%	.	.
Cc1ccc2cc(CN(C(=O)c3ccco3)c3ccccc3)c(=O)[nH]c2c1	.	.	.	5.4	.	.	.	.
C/C(=N\Nc1ccc(C(=O)O)cc1)c1ccc(Br)cc1	.	.	.	4.7	.	20%	35%	.
Cc1cc2cc(C(c3nnnn3Cc3ccco3)N3CCc4ccccc4C3)c(=O)[nH]c2cc1C (stereo not given)	.	.	.	.	.	.	.	39%
N#Cc1ccc(NC(=S)NCCN2CCOCC2)cc1	.	.	.	.	.	/	/	/
CC1CCN(Cc2c(O)ccc3c(=O)c(-c4nc5ccccc5s4)c(N)oc23)CC1	.	.	.	6.3	.	12%	.	.
COc1ccc(CCNc2nc(-c3ccc(F)cc3)c(CC(=O)O)s2)cc1OC	.	.	.	.	.	/	/	/
SMILES	MrgX1 allo act	MrgX1 antagonist	RGS4 act	RGS4 inh	MrgX1 agonist	RGS4 inh valid	M3R Ca ctr	RGS4 inh ctr2
CCOc1ccc(-c2nnc(SCC(=O)Nc3ccc4c(c3)c3ccccc3n4CC)n2N)cc1	.	.	.	.	.	.	.	.
COCCN(C(=O)CCc1ccccc1OC)c1nnc(-c2cccnc2)s1	.	.	.	.	.	/	/	/
O=C(c1ccccc1)c1ccc(OCCn2cnc3ccccc3c2=O)cc1	.	.	.	.	.	/	/	/
CCCSc1ccc([C@@H]2[C@H]3C(=O)N(CC)C(=O)[C@H]3[C@]3(C(=O)OC)CCCCN23)cc1	.	.	.	.	.	/	/	/
CCOC(=O)[C@@H]1[C@H]2COc3ccccc3[C@@H]2N2C(=O)N(c3ccc(OC)cc3)C(=O)[C@]12C	.	.	.	.	.	.	.	7.5%
COCCCn1c(SCC(=O)OC2CCCCC2)nnc1-c1ccco1	.	.	.	.	.	/	/	/
COc1cccc(/C=N/NC(=O)c2ccc(N3CCCC3=O)cc2)c1	.	.	.	.	.	/	/	/
CCSc1nc2ccccc2n1C(=O)/C=C/c1ccc(OC)c(OC)c1	.	.	.	11	.	12%	.	.
O=C(Nc1nc(-c2ccc(Cl)s2)cs1)c1ccco1	.	.	.	6.5	.	14%	.	.
C[C@]12C(=O)N(c3cccc(Cl)c3)C(=O)N1[C@H]1c3ccccc3OC[C@@H]1[C@H]2c1ccccc1	.	-5.97	.	5.96	.	16.0%	.	.
CCOCCCNC(=O)/C(C#N)=C/c1ccc([N+](=O)[O-])o1	8.4	.	.	8.1	.	31%	.	.
Oc1ccc(C2Nc3cccc4cccc(c34)N2)c(O)c1	.	.	.	7.7	.	9.5%	.	.
CNc1nc(N)c([N+](=O)[O-])c(Nc2ccccc2OC)n1	.	.	.	11.2	.	12.5%	44.5%	.
NC1=NC2(CCC(c3ccccc3)CC2)n2c(nc3ccccc32)N1 (stereo not given)	.	.	.	5.2	.	58%	.	.
COc1cc(OC)c(N(C)C(=O)c2cc3c(s2)-c2ccccc2S(=O)(=O)C3)cc1Cl	.	.	.	17.1	.	27.5%	50.5%	.
O=C(O)Cn1c(=O)c(F)cn(C2CCCO2)c1=O (stereo not given)	.	.	.	.	.	/	/	/
CCC(=O)Nc1ccccc1C(=O)OCC(=O)c1ccccc1	.	.	.	.	.	/	/	/
COC(=O)c1ccc(COc2ccccc2/C=C(\C#N)C(=O)Nc2ccc(C)cc2)cc1	.	.	.	.	.	.	.	.
Cc1nn(CC(=O)NCCc2cccs2)c(=O)c2nn(-c3ccccc3)c(C)c12	.	.	.	.	.	/	.	35%
COc1cccc(Nc2ncnc3sccc23)c1	.	.	.	.	.	/	/	/
Cc1cc(C)n(-c2nnc(C)n2/N=C/c2ccccc2O)n1	.	.	.	.	.	/	/	/
CCCCNc1cc(Cl)nc(N)n1	.	.	.	.	.	/	/	/
COc1cc(NC(=O)CSc2nc3c(c(=O)n(C)c(=O)n3C)n2C)cc(OC)c1	.	.	.	.	.	/	/	/
CC1(C)NC(=O)N(CC(=O)OCC(=O)Nc2cc(S(=O)(=O)N3CCCCC3)ccc2Cl)C1=O	.	.	.	.	.	/	/	/

From PubChem
